From ChEMBL document CHEMBL1157353, “Synthesis and biological evaluation of (-)- and (+)-debromoflustramine B and its analogues as selective butyrylcholinesterase inhibitors” (J Med Chem, 2008) come the findings set out here.

Test [1] concerns the target T1, Cholinesterase (Homo sapiens, UniProt P06276). The experiment in a line: Inhibition of human plasma BChE after 20 mins by Ellman's method. Type of test: cell-free. The method in brief:
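Human plasma BChE, Ellman method, in 0.1 M phosphate buffer pH 8.0 with 340 µM butyrylthiocholine iodide. Compounds were preincubated with enzyme for 20 min at 37 °C before substrate was added, and an enzyme-free blank corrected for nonenzymatic hydrolysis. Compounds were screened at 1 mM; those giving >30% inhibition were run at nine concentrations (10-3–10-7 M), three times in triplicate. IC50 came from probit-transformed % activity versus log concentration.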
(In Ellman's method for cholinesterases, released thiocholine reacts with DTNB.)

Test [2] has as its target T1, Cholinesterase. The experiment in a line: Inhibition of human plasma BChE at <10000 uM after 20 mins by Ellman's method. Type of test: cell-free.

The source made the active and inactive calls. The calls are words filed in the database; no cut-off is given here.

T1 sequence (P06276 whole entry): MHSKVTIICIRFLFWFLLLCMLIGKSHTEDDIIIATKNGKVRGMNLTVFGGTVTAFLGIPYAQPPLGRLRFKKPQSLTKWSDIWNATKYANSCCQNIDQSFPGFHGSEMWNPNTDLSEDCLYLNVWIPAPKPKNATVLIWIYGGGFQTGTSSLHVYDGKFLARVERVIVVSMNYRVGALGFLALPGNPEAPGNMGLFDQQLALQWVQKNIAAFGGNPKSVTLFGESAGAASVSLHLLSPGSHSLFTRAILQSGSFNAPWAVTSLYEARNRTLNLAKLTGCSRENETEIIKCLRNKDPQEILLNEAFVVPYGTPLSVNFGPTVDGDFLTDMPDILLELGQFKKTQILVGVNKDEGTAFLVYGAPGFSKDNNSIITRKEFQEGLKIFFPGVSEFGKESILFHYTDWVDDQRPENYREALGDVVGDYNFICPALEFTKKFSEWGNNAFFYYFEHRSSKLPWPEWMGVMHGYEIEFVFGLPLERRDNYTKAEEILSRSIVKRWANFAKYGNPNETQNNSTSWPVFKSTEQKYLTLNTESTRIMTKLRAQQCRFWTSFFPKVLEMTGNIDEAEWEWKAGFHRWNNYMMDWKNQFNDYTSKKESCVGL

On Cholinesterase [1], `CC(C)=CCC12CCN(C)C1N(Cc1ccccc1)c1ccccc12` (configuration not stated) yielded an IC50 of 10 µM.
For `CN1CCC2(Cc3ccncc3)c3ccccc3N(Cc3ccccc3)C12` (configuration not stated), at Cholinesterase [2], the result was inactive.
Still for that read-out and setting: in the case of `CCCN1c2ccccc2C2(CCC)CCN(C)C12` (configuration not stated) it was “inactive”.
In the case of `CC(C)=CCN1c2ccccc2C2(CC=C(C)C)CCN(C)C12` (racemic) [(+/-)-DEBROMOFLUSTRAMINE B], on Cholinesterase [1], the IC50 worked out at 2.59 µM.
At Cholinesterase [1], `COc1ccc2c(c1)C1(CC=C(C)C)CCN(C)C1N2Cc1ccccc1` (configuration not stated) registered an IC50 of 7.54 µM.
The same measure, in the same setting: in the case of `CN1CCC2(Cc3ccccc3)c3ccccc3N(Cc3ccccc3)C12` (configuration not stated) it was 22.1 µM.
Consider `CC(C)=CCN1c2ccccc2C2(CC=C(C)C)CCNC12` (configuration not stated) [DEMETHYLDEBROMOFLUSTRAMINE B], for which the half-maximal inhibitory concentration (IC50) against Cholinesterase [1] worked out at 0.26 µM.
`COc1ccc2c(c1)C1(CC=C(C)C)CCN(Cc3ccccc3)C1N2Cc1ccccc1` (configuration not stated): the result at Cholinesterase [2] was inactive.
The compound `CC(C)=CCN1c2ccccc2[C@@]2(CC=C(C)C)CCN(C)[C@@H]12` [(+)-DEBROMOFLUSTRAMINE B] returned a 50% inhibitory concentration (IC50) at Cholinesterase [1] of 10300 µM.
Turning to `CC(C)=CCN1CCC2(CC=C(C)C)c3ccccc3N(CC=C(C)C)C12` (configuration not stated), 1.72 µM corresponded to half-maximal inhibition against Cholinesterase [1] (IC50).
In turn, `COc1ccc2c(c1)C1(Cc3ccccc3)CCN(C)C1N2Cc1ccccc1` (configuration not stated) displayed a concentration for half-maximal inhibition (IC50) against Cholinesterase [1] of 5.89 µM.
Take `CN1CCC2(Cc3ccncc3)c3ccccc3N(Cc3ccncc3)C12` (configuration not stated): on Cholinesterase [2], the result was inactive.
On the same count and under the same terms, in the case of `CC(C)=CCC12CCN(C)C1N(C)c1ccccc12` (configuration not stated) it was “inactive”; in that of `CC(C)CCN1c2ccccc2C2(CCC(C)C)CCN(C)C12` (configuration not stated), “inactive”; in that of `COc1ccc2c(c1)C1(Cc3ccccc3)CCN(Cc3ccccc3)C1N2Cc1ccccc1` (configuration not stated), “inactive”.
Still for that read-out and setting: the result for `CC(C)=CCN1c2ccccc2C2(CC=C(C)C)CCN(Cc3ccccc3)C12` (configuration not stated) reads “inactive”.
As to `CCN1c2ccccc2C2(CC)CCN(C)C12` (configuration not stated), the outcome at Cholinesterase [2] was inactive.
Consider `COc1ccc2c(c1)C1(CC=C(C)C)CCN(C)C1N2CC=C(C)C` (configuration not stated), for which the half-maximal inhibitory concentration (IC50) on Cholinesterase [1] worked out at 4.59 µM.
On the same count and under the same terms, the result for `COc1ccc2c(c1)C1(CC=C(C)C)CCN(Cc3ccccc3)C1N2CC=C(C)C` (configuration not stated) reads 50 µM.
For `CN1CCC2(C)c3ccccc3N(C)C12` (configuration not stated), at Cholinesterase [2], the outcome was inactive.
For the compound `CC(C)=CCN1c2ccccc2[C@]2(CC=C(C)C)CCN(C)[C@H]12` [(-)-DEBROMOFLUSTRAMINE B], the outcome on Cholinesterase [2] was inactive. Also, inhibition at Cholinesterase [1] was half-maximal at 1.37 µM (IC50).

The term IC50 denotes the concentration at which inhibition is half-maximal.
